Our source for the inhibition values is ChEMBL document CHEMBL1811881, “Development of 3-substituted-androsterone derivatives as potent inhibitors of 17β-hydroxysteroid dehydrogenase type 3” (Bioorg Med Chem, 2011).

A word on the inhibition: it is the percentage by which the read-out fell short of the control.

Each structure is given as a SMILES string.

Common to all, as to format: cell-based
Test [1] addresses T1, 17-beta-hydroxysteroid dehydrogenase type 3 (Homo sapiens) (UniProt P37058).
T1 sequence (whole entry): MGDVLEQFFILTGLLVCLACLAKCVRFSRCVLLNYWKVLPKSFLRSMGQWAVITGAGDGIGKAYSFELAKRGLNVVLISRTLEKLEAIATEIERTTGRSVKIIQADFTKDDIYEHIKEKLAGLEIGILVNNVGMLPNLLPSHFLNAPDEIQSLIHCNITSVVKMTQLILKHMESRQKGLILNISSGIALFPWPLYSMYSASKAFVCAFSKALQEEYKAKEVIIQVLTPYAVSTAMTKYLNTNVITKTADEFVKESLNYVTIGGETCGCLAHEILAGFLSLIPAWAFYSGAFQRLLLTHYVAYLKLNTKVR
Put plainly: Inhibition of 17Beta-HSD3 expressed in intact HEK293 cells assessed as transformation of [14C]-4-androstene-3,17-dione into [14C]-testosterone in presence of NADPH at 0.1 uM after 1 hr incubation. The essentials: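 HEK-293 cells were grown in MEM with 10% FBS at 37 °C under 5% CO2, seeded at 200,000 cells/well, and transfected with 2 µg/well of a 17β-HSD3 expression plasmid. Intact cells then got 50 nM [4-14C]-4-androstene-3,17-dione plus inhibitor in ethanol (0.5% v/v) for 1 h. Radiolabelled steroids were extracted from the medium and quantified. Triplicate; % transformation was used to derive IC50.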

Test [2] concerns the target T1, 17-beta-hydroxysteroid dehydrogenase type 3 (Homo sapiens). As to the kind of experiment: Inhibition of 17Beta-HSD3 expressed in homogenized HEK293 cells assessed as transformation of [14C]-4-androstene-3,17-dione into [14C]-testosterone in presence of NADPH at 0.01 uM. An outline of the steps:
(§1)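 HEK-293 cells overexpressing 17β-HSD3 were briefly homogenized. The enzyme assay measured conversion of 50 nM [4-14C]-4-androstene-3,17-dione to [14C]-testosterone with NADPH in excess (5 mM). Inhibitor was dissolved in ethanol, and the ethanol-only control was used to derive % inhibition at each concentration. Error 10%.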

For test [3] the target is unchanged. Put plainly: Inhibition of 17Beta-HSD3 expressed in homogenized HEK293 cells assessed as transformation of [14C]-4-androstene-3,17-dione into [14C]-testosterone in presence of NADPH at 0.1 uM. An outline of the steps: as §1

With `C[C@@H]1CN(C(=O)c2cccc(C(F)(F)F)c2)[C@@H](C)CN1C[C@@]1(O)CC[C@@]2(C)[C@@H](CC[C@@H]3[C@@H]2CC[C@]2(C)C(=O)CC[C@@H]32)C1`, the inhibition in test [1] is 70%; in test [2], 28%; in test [3] it was 89%.
For `C[C@]12CC[C@@]3(C[C@@H]1CC[C@@H]1[C@@H]2CC[C@]2(C)C(=O)CC[C@@H]12)CN(Cc1ccc(C(F)(F)F)cc1)C(=O)O3` the same measures were 43%, 25% and 80%.
For `C[C@@H]1CN(C(=O)c2ccccc2)[C@@H](C)CN1C[C@@]1(O)CC[C@@]2(C)[C@@H](CC[C@@H]3[C@@H]2CC[C@]2(C)C(=O)CC[C@@H]32)C1` the same measures were 78%, 24% and 87%.
In the same order, the values of `C[C@@H]1CN(Cc2ccc(C(F)(F)F)cc2)[C@@H](C)CN1C[C@@]1(O)CC[C@@]2(C)[C@@H](CC[C@@H]3[C@@H]2CC[C@]2(C)C(=O)CC[C@@H]32)C1` are 36%, 14% and 87%.
For the compound `C[C@]12CC[C@](O)(CN3CCN(Cc4cccc(C(F)(F)F)c4)CC3)C[C@@H]1CC[C@@H]1[C@@H]2CC[C@]2(C)C(=O)CC[C@@H]12`, the inhibition in test [1] was 52%; in test [2], 51%; in test [3] it was 88%.
For `C[C@@H]1CN(Cc2ccccc2C(F)(F)F)[C@@H](C)CN1C[C@@]1(O)CC[C@@]2(C)[C@@H](CC[C@@H]3[C@@H]2CC[C@]2(C)C(=O)CC[C@@H]32)C1` the same measures were 36%, 22% and 85%.
For `C[C@@H]1CN(S(=O)(=O)c2ccc(C(F)(F)F)cc2)[C@@H](C)CN1C[C@@]1(O)CC[C@@]2(C)[C@@H](CC[C@@H]3[C@@H]2CC[C@]2(C)C(=O)CC[C@@H]32)C1` the same measures were 47%, 79% and 92%.
For `C[C@]12CC[C@](O)(CN3CCN(C(=O)c4cccc(C(F)(F)F)c4)CC3)C[C@@H]1CC[C@@H]1[C@@H]2CC[C@]2(C)C(=O)CC[C@@H]12` the same measures were 91%, 10% and 92%.
`C[C@]12CC[C@](O)(CN3CCN(Cc4ccc(C(F)(F)F)cc4)CC3)C[C@@H]1CC[C@@H]1[C@@H]2CC[C@]2(C)C(=O)CC[C@@H]12`: the inhibition in test [1] was 33%; in test [2] it was 14%; in test [3], 81%.
For `C[C@]12CC[C@](O)(CN3CCN(Cc4ccc(C(F)(F)F)cc4C(F)(F)F)CC3)C[C@@H]1CC[C@@H]1[C@@H]2CC[C@]2(C)C(=O)CC[C@@H]12` the same measures were 16%, 22% and 75%.
For the compound `C[C@@H]1CN(S(=O)(=O)c2cccc(C(F)(F)F)c2)[C@@H](C)CN1C[C@@]1(O)CC[C@@]2(C)[C@@H](CC[C@@H]3[C@@H]2CC[C@]2(C)C(=O)CC[C@@H]32)C1`, the inhibition came to 77% in test [1], 32% in test [2] and 91% in test [3].
As to `C[C@@H]1CN(Cc2ccc(C(F)(F)F)cc2C(F)(F)F)[C@@H](C)CN1C[C@@]1(O)CC[C@@]2(C)[C@@H](CC[C@@H]3[C@@H]2CC[C@]2(C)C(=O)CC[C@@H]32)C1`, the inhibition in test [1] amounted to 21%; in test [2] it was 15%; in test [3] it was 71%.
For `C[C@]12CC[C@](O)(CN3CCN(C(=O)c4ccccc4C(F)(F)F)CC3)C[C@@H]1CC[C@@H]1[C@@H]2CC[C@]2(C)C(=O)CC[C@@H]12` the same measures were 62%, 31% and 86%.
For `C[C@@H]1CN(C(=O)C2CCCCC2)[C@@H](C)CN1C[C@@]1(O)CC[C@@]2(C)[C@@H](CC[C@@H]3[C@@H]2CC[C@]2(C)C(=O)CC[C@@H]32)C1` the same measures were 77%, 24% and 90%.
In the same order, the values of `C[C@@H]1CN(C(=O)c2ccc(C(F)(F)F)cc2)[C@@H](C)CN1C[C@@]1(O)CC[C@@]2(C)[C@@H](CC[C@@H]3[C@@H]2CC[C@]2(C)C(=O)CC[C@@H]32)C1` are 61%, 17% and 91%.
For the compound `C[C@]12CC[C@@]3(C[C@@H]1CC[C@@H]1[C@@H]2CC[C@]2(C)C(=O)CC[C@@H]12)CN(Cc1cccc(C(F)(F)F)c1)C(=O)O3`, the inhibition in test [1] is 36%; in test [2] it was 16%; in test [3], 80%.
For `C[C@]12CC[C@](O)(CN3CCN(S(=O)(=O)c4ccc(C(F)(F)F)cc4)CC3)C[C@@H]1CC[C@@H]1[C@@H]2CC[C@]2(C)C(=O)CC[C@@H]12` the same measures were 34%, 21% and 78%.
In the same order, the values of `C[C@]12CC[C@@]3(C[C@@H]1CC[C@@H]1[C@@H]2CC[C@]2(C)C(=O)CC[C@@H]12)CN(Cc1ccccc1C(F)(F)F)C(=O)O3` are 35%, 17% and 81%.
For `C[C@]12CC[C@](O)(CN3CCN(Cc4cc(C(F)(F)F)ccc4C(F)(F)F)CC3)C[C@@H]1CC[C@@H]1[C@@H]2CC[C@]2(C)C(=O)CC[C@@H]12` the same measures were 12%, 18% and 85%.
`C[C@]12CC[C@](O)(CN3CCN(C(=O)c4ccc(C(F)(F)F)cc4)CC3)C[C@@H]1CC[C@@H]1[C@@H]2CC[C@]2(C)C(=O)CC[C@@H]12`: the values for the inhibition in test [1], in test [2] and in test [3] were 56%, 22% and 84%, respectively.
`C[C@@H]1CN(Cc2cc(C(F)(F)F)ccc2C(F)(F)F)[C@@H](C)CN1C[C@@]1(O)CC[C@@]2(C)[C@@H](CC[C@@H]3[C@@H]2CC[C@]2(C)C(=O)CC[C@@H]32)C1`: the inhibition came out at 23% in test [1], 16% in test [2] and 71% in test [3].
For `C[C@@H]1CN(Cc2cc(C(F)(F)F)cc(C(F)(F)F)c2)[C@@H](C)CN1C[C@@]1(O)CC[C@@]2(C)[C@@H](CC[C@@H]3[C@@H]2CC[C@]2(C)C(=O)CC[C@@H]32)C1` the same measures were 16%, 25% and 74%.
In the same order, the values of `C[C@]12CC[C@](O)(CN3CCN(C(=O)c4ccccc4)CC3)C[C@@H]1CC[C@@H]1[C@@H]2CC[C@]2(C)C(=O)CC[C@@H]12` are 50%, 17% and 76%.
For `COc1cccc(CN2CCN(C[C@@]3(O)CC[C@@]4(C)[C@@H](CC[C@@H]5[C@@H]4CC[C@]4(C)C(=O)CC[C@@H]54)C3)CC2)c1` the same measures were 47%, 21% and 83%.
For `COc1cccc(CN2C[C@@H](C)N(C[C@@]3(O)CC[C@@]4(C)[C@@H](CC[C@@H]5[C@@H]4CC[C@]4(C)C(=O)CC[C@@H]54)C3)C[C@@H]2C)c1`, the inhibition in test [1] was found to be 50%; in test [2], 19%; in test [3] it was 87%.
For `C[C@]12CC[C@](O)(CN3CCN(Cc4ccccc4C(F)(F)F)CC3)C[C@@H]1CC[C@@H]1[C@@H]2CC[C@]2(C)C(=O)CC[C@@H]12` the same measures were 20%, 18% and 86%.
